According to ChEMBL document CHEMBL2150909, “Imidazo[1,2-a]pyridines: orally active positive allosteric modulators of the metabotropic glutamate 2 receptor” (J Med Chem, 2012):

Key:
[1] = biological target: T1, Metabotropic glutamate receptor 2 (Homo sapiens, UniProt Q14416); assay: Agonist activity at human mGlu 2 expressed in CHO cells by PAM assay relative to glutamate; format: functional, cell-based
In short: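 The assay measured [35S]GTPγS binding to membranes from CHO cells expressing human mGluR2. Cells were butyrate-stimulated (5 mM, 24 h) before membranes were prepared. Membranes were preincubated for 30 min at 30 °C in HEPES pH 7.4 buffer (NaCl, MgCl2, 50 μM GDP) with compound (0.3 nM–50 μM, 11 concentrations) plus EC25 glutamate. [35S]GTPγS (0.1 nM final) was then added for 30 min at 30 °C. Bound label was collected by filtration and counted. Runs were done at least in triplicate with duplicate points, and a four-parameter logistic fit gave the values.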
Target sequence in this assay (Q14416 19-872 limits assumed): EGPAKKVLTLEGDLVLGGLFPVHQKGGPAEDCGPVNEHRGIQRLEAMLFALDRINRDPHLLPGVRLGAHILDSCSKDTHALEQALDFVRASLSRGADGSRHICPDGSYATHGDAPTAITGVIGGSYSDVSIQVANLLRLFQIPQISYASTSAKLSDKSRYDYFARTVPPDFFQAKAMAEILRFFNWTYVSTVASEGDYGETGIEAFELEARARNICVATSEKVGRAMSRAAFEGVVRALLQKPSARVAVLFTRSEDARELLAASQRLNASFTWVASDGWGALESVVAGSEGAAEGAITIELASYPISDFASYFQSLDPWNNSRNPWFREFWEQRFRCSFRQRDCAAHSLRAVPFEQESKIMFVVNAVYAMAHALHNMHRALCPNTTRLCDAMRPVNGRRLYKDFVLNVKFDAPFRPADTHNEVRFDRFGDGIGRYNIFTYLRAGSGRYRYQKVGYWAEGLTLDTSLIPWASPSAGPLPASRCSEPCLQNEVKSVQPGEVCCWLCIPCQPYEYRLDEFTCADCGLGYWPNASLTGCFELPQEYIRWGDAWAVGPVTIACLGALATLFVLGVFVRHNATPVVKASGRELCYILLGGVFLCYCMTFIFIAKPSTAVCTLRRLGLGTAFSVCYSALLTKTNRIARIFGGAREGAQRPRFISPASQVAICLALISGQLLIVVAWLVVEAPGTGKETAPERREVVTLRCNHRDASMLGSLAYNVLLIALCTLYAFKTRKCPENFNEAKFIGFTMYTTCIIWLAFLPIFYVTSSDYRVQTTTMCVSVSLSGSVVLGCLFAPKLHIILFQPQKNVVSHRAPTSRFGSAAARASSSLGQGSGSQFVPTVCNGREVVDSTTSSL

[2] = Metabolic stability of Sprague-Dawley rat liver microsomes assessed as compound metabolized at 5 uM after 15 mins; format: ADME, Microsome; details: read-out: Drug metabolism
In short: (§1)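 Test compound at 5 μM incubated 15 min with rat or human liver microsomes; read-out is percent of compound metabolized.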

[3] = Metabolic stability of human liver microsomes assessed as compound metabolized at 5 uM after 15 mins; format: ADME, Microsome; details: read-out: Drug metabolism; in short: as §1
[4] = Plasma concentration in SPF Swiss mouse at 10 mg/kg, sc after 4 hrs; format: ADME, organism-based; set-up: dose 10 mg/kg, route subcutaneous
In short: (§2)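 Male Swiss SPF mice dosed subcutaneously at 10 mg/kg in 20% HP-β-CD, pH 4. Brain levels measured in ng/g and plasma levels in ng/mL at the stated time, with brain/plasma ratio; geometric mean of at least two runs ± SEM.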

[5] = Oral bioavailability in Sprague-Dawley rat at 10 mg/kg; format: ADME, organism-based; details: in vivo
In short: (§3)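 Male Sprague-Dawley rats given 10 mg/kg orally and/or 1.25 mg/kg intravenously; compound formulated in 20% HP-β-CD at pH 4. Cmax, tmax, AUC0−inf, t1/2, clearance and oral bioavailability F derived from plasma levels; geometric mean of at least two runs ± SEM.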

[6] = AUC (0 to infinity) in Sprague-Dawley rat at 10 mg/kg, po and 1.25 mg/kg, iv; format: ADME, organism-based; details: plasma; in short: as §3
[7] = Drug uptake in SPF Swiss mouse brain at 10 mg/kg, sc after 1 hr; format: ADME, organism-based; set-up: dose 10 mg/kg, route subcutaneous; details: read-out: Drug uptake; in short: as §2
[8] = Tmax in Sprague-Dawley rat at 10 mg/kg, po and 1.25 mg/kg, iv; format: ADME, organism-based; details: in vivo
In short: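 Rat pharmacokinetics in Sprague−Dawley rats: oral 10 mg/kg and intravenous 1.25 mg/kg, formulated in 20% HP-β-CD at pH 4. Plasma profiles used for Cmax, tmax, AUC0−inf and t1/2. Reported as geometric means of at least two runs ± SEM.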

[9] = Clearance in Sprague-Dawley rat at 10 mg/kg, po and 1.25 mg/kg, iv; format: ADME, organism-based; details: in vivo; in short: as §3
[10] = Ratio of drug level in brain to plasma of SPF Swiss mouse at 10 mg/kg, sc after 4 hrs; format: ADME, organism-based; set-up: dose 10 mg/kg, route subcutaneous; details: read-out: BPR
In short: (§4)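 Male Swiss SPF mice, single subcutaneous dose of 10 mg/kg in 20% HP-β-CD at pH 4. Brain levels (ng/g) and plasma levels (ng/mL) measured at the stated time after dosing; brain-to-plasma ratio taken from these. Geometric mean of at least two runs ± SEM.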

[11] = Ratio of drug level in brain to plasma of SPF Swiss mouse at 10 mg/kg, sc after 2 hrs; format: ADME, organism-based; set-up: dose 10 mg/kg, route subcutaneous; details: read-out: BPR; in short: as §4
[12] = Half life in Sprague-Dawley rat at 10 mg/kg, po and 1.25 mg/kg, iv; format: ADME, organism-based; details: in vivo; in short: as §3
[13] = Cmax in Sprague-Dawley rat at 10 mg/kg, po and 1.25 mg/kg, iv; format: ADME, organism-based; details: in vivo; in short: as §3
[14] = Drug uptake in SPF Swiss mouse brain at 10 mg/kg, sc after 4 hrs; format: ADME, organism-based; set-up: dose 10 mg/kg, route subcutaneous; details: read-out: Drug uptake; in short: as §2
[15] = Plasma concentration in SPF Swiss mouse at 10 mg/kg, sc after 2 hrs; format: ADME, organism-based; set-up: dose 10 mg/kg, route subcutaneous; in short: as §2
[16] = Plasma concentration in SPF Swiss mouse at 10 mg/kg, sc after 1 hr; format: ADME, organism-based; set-up: dose 10 mg/kg, route subcutaneous; in short: as §2
[17] = Ratio of drug level in brain to plasma of SPF Swiss mouse at 10 mg/kg, sc after 1 hr; format: ADME, organism-based; set-up: dose 10 mg/kg, route subcutaneous; details: read-out: BPR; in short: as §4
[18] = Drug uptake in SPF Swiss mouse brain at 10 mg/kg, sc after 2 hrs; format: ADME, organism-based; set-up: dose 10 mg/kg, route subcutaneous; details: read-out: Drug uptake; in short: as §2
[19] = biological target: T1, Metabotropic glutamate receptor 2; assay: Agonist activity at human mGlu 2 expressed in CHO cells assessed as [35S]GTPgammaS binding by liquid scintillation analysis; format: functional, cell-based
In short: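 Membranes from butyrate-stimulated (5 mM, 24 h) CHO cells expressing human mGlu2. Preincubated 30 min at 30 °C in HEPES pH 7.4 with NaCl, MgCl2, 50 μM GDP and saponin; modulator 0.3 nM–50 μM, no added glutamate. [35S]GTPγS 0.1 nM final, 30 min at 30 °C, filtered, scintillation counted. Nonspecific binding defined with cold GTP; 11 concentrations in duplicate, ≥3 curves.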
Target sequence in this assay (Q14416 whole entry): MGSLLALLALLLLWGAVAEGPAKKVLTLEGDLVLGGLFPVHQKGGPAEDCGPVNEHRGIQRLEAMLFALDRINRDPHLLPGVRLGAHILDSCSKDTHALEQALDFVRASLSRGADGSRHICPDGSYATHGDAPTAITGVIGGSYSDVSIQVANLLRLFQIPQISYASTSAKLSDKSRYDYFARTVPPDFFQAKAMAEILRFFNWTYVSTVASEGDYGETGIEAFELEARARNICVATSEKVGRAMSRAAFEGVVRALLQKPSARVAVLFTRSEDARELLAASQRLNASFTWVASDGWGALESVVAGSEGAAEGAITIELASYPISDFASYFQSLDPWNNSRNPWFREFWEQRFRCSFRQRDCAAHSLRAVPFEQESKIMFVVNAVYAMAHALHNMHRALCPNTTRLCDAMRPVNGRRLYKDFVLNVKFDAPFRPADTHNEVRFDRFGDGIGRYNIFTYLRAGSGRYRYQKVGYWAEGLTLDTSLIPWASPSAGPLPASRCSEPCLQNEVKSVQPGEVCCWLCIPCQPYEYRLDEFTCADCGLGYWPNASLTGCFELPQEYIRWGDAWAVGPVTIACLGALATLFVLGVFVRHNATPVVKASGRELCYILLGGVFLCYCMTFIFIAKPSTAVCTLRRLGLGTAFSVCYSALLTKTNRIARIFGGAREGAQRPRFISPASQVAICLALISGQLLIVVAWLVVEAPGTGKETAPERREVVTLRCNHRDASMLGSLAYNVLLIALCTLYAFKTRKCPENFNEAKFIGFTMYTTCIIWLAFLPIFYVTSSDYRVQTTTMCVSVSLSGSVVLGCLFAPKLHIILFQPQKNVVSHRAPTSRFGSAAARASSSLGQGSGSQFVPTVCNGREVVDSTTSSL

[20] = Tmax in Sprague-Dawley rat at 10 mg/kg, po and 2.5 mg/kg, iv; format: ADME, organism-based; details: in vivo
In short: (§5)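 Rat PK: compounds formulated in 20% HP-β-CD at pH 4 and given orally and intravenously. Values are geometric means of at least two runs ± SEM.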

[21] = Cmax in Sprague-Dawley rat at 10 mg/kg, po and 2.5 mg/kg, iv; format: ADME, organism-based; details: in vivo; in short: as §5
[22] = AUC (0 to infinity) in Sprague-Dawley rat at 10 mg/kg, po and 2.5 mg/kg, iv; format: ADME, organism-based; details: plasma; in short: as §5
[23] = Clearance in Sprague-Dawley rat at 10 mg/kg, po and 2.5 mg/kg, iv; format: ADME, organism-based; details: in vivo
[24] = Half life in Sprague-Dawley rat at 10 mg/kg, po and 2.5 mg/kg, iv; format: ADME, organism-based; details: in vivo; in short: as §5

SMILES: N#Cc1c(-c2ccc(NC3CCOCC3)c(Cl)c2)ccn2c(CC(F)(F)F)cnc12
- Emax [1]: 307%
- metabolised at 0.25 h, 5 µM [2]: 36%
- metabolised at 0.25 h, 5 µM [3]: 21%

SMILES: N#Cc1c(-c2ccc(N3CCOCC3)c(Cl)c2)ccn2c(CC(F)(F)F)cnc12
- Emax [1]: 167%

SMILES: N#Cc1c(-c2ccc3c(c2)OCCNC3)ccn2c(CC(F)(F)F)cnc12
- Emax [1]: 105%

SMILES: N#Cc1c(-c2ccc(Oc3ccccc3)cc2)ccn2c(CC(F)(F)F)cnc12
- concentration at 4 h [4]: 114 ng/mL
- bioavailability [5]: 27%
- AUC(0-inf) [6]: 714 ng·h/mL
- concentration at 1 h [7]: 1840 ng/g
- Tmax [8]: 30 min
- clearance [9]: 56.7 mL/min/kg
- Kp at 4 h [10]: 1.9
- Kp at 2 h [11]: 1.7
- half-life [12]: 126 min
- Cmax [13]: 274 ng/mL
- metabolised at 0.25 h, 5 µM [2]: 23%
- concentration at 4 h [14]: 221 ng/g
- concentration at 2 h [15]: 893 ng/mL
- concentration at 1 h [16]: 1040 ng/mL
- Kp at 1 h [17]: 1.8
- metabolised at 0.25 h, 5 µM [3]: 23%
- concentration at 2 h [18]: 1530 ng/g

SMILES: N#Cc1c(-c2cc(Cl)c3[nH]ccc3c2)ccn2c(CC(F)(F)F)cnc12
- Emax [1]: 277%
- metabolised at 0.25 h, 5 µM [2]: 49%
- EC50 [19]: 320 nM
- metabolised at 0.25 h, 5 µM [3]: 35%

SMILES: N#Cc1c(-c2ccc3c(ccn3C3CCOCC3)c2)ccn2c(CC(F)(F)F)cnc12
- Tmax [20]: 30 min
- bioavailability [5]: 15%
- Emax [1]: 442%
- Cmax [21]: 216 ng/mL
- concentration at 1 h [7]: 704 ng/g
- AUC(0-inf) [22]: 281 ng·h/mL
- Kp at 2 h [11]: 0.5
- metabolised at 0.25 h, 5 µM [2]: 28%
- clearance [23]: 83.3 mL/min/kg
- half-life [24]: 55.2 min
- concentration at 2 h [15]: 95 ng/mL
- concentration at 1 h [16]: 932 ng/mL
- EC50 [19]: 501 nM
- Kp at 1 h [17]: 0.8
- metabolised at 0.25 h, 5 µM [3]: 23%
- concentration at 2 h [18]: 50 ng/g

SMILES: Cn1ccc2cc(-c3ccn4c(CC(F)(F)F)cnc4c3C#N)ccc21
- Emax [1]: 154%
- metabolised at 0.25 h, 5 µM [2]: 55%
- metabolised at 0.25 h, 5 µM [3]: 28%

SMILES: N#Cc1c(-c2ccc3c(c2)OCCN3)ccn2c(CC(F)(F)F)cnc12
- Emax [1]: 232%
- metabolised at 0.25 h, 5 µM [2]: 100%
- EC50 [19]: 1660 nM
- metabolised at 0.25 h, 5 µM [3]: 45%
